Source: ChEMBL document CHEMBL1124108, “Antihypertensive thiadiazoles. 2. Vasodilator activity of some 2-aryl-5-guanidino-1,3,4-thiadiazoles” (1988)

Legend:
Rattus norvegicus [1] = test: Maximum percentage reduction in mean blood pressure in metacorticoid (DOCA) hypertensive rats at a standard oral dose of 100 mg/kg; IA = Inactive;Maximum percentage fall in MABP <10%; format: functional, organism-based; parameters: dose 100 mg/kg
Procedure, shortened: (§1)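 Rats were DOCA hypertensive. For oral dosing, food was withdrawn 18 h before; rats dosed ip were not starved. The vehicle was isotonic saline. Pressure was recorded by transducer under minimal restraint: twice before dosing, then at 1, 2, 3, 5 and 22 h. MABP was taken as diastolic + one-third pulse pressure. The value is the maximum % fall from the mean of the two pretreatment readings, n = 3-5.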

Rattus norvegicus [2] = test: Maximum percentage reduction in mean blood pressure in metacorticoid (DOCA) hypertensive rats at a standard oral dose of 100 mg/kg; format: functional; procedure, shortened: as §1
Rattus norvegicus [3] = test: Maximum percentage reduction in mean blood pressure in metacorticoid (DOCA) hypertensive rats at a standard oral dose of 50 mg/kg; format: functional; procedure, shortened: as §1
Rattus norvegicus [4] = test: Summation of percentage reductions, compared to pretreatment controls, in MABP of DOCA hypertensive rats at 1,2,3,5,8 hr after the 50 mg/kg oral dose.; format: functional
Procedure, shortened: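 DOCA hypertensive rats (n = 5) were dosed orally. MABP (diastolic + one-third pulse pressure) was read before dosing and at 1, 2, 3, 5 and 8 h. The value is the sum of the % reductions from pretreatment control over these five time points.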

Rattus norvegicus [5] = test: Maximum percentage reduction in mean arterial blood pressure in metacorticoid (DOCA) hypertensive rats at a standard oral dose of 100 mg/kg; format: functional; procedure, shortened: as §1

Structure (SMILES) | Reduction (Rattus norvegicus [2]) [%] | other results
N=C(N)Nc1nnc(-c2ccccc2-c2ccccc2)s1 | – | Reduction (Rattus norvegicus [1]): Not significant
COCC/N=C(/N)Nc1nnc(-c2ccc(C)cc2C)s1.Cl | 31 | –
Cc1ccccc1-c1nnc(NC2=NCCN2C)s1 | – | Reduction (Rattus norvegicus [1]): Not significant
Cc1ccccc1-c1nnc(NN)s1 | – | Reduction (Rattus norvegicus [3]): 48%; Summation MABP (Rattus norvegicus [4]): 206
N=C(N)Nc1nnc(C2CCCCC2)s1 | – | Reduction (Rattus norvegicus [1]): Not significant
Cc1ccsc1-c1nnc(N=C(N)N)s1.Cl | 14 | –
COCC/N=C(/N)Nc1nnc(-c2ccc(F)cc2C)s1.Cl | 33 | –
Cc1ccccc1-c1nnc(NC(=N)NCCc2ccccc2)s1.Cl | – | Reduction (Rattus norvegicus [5]): 29%
Cc1ccccc1-c1nnc(N/C(N)=N\CCCN(C)C)s1.Cl | – | Reduction (Rattus norvegicus [5]): 20%
Cc1ccccc1-c1nnc(NC(=N)N2CCN(C)CC2)s1.Cl | 18 | –
Cc1ccccc1-c1nnc(N/C(N)=N\C(C)C)s1.Cl | – | Reduction (Rattus norvegicus [5]): 23%
Cc1ccccc1-c1nnc(NC(=N)N2CCOCC2)s1.Cl | 16 | –
Cc1ccccc1-c1nnc(NC(=N)N2CCCC2)s1 | – | Reduction (Rattus norvegicus [1]): Not significant
COCC/N=C(/N)Nc1nnc(-c2ccc(OC)c(OC)c2)s1.Cl | 20 | –
Cc1ccccc1-c1nnc(NC(=N)NC2CCCC2)s1.Cl | 20 | –
Cl.N=C(N)Nc1nnc(-c2ccc(C(F)(F)F)cc2)s1 | – | Reduction (Rattus norvegicus [5]): 18%
Cc1ccccc1-c1nnc(NC(=N)NCCCO)s1.Cl | 24 | –
Cc1ccccc1-c1nnc(N=C2N(C)CCN2C)s1 | – | Reduction (Rattus norvegicus [1]): Not significant
CCCC/N=C(/NC)Nc1nnc(-c2ccccc2C)s1.Cl | 28 | –
Cl.N=C(N)Nc1nnc(-c2ccccn2)s1 | 19 | –
Cl.N=C(N)Nc1nnc(-c2ccco2)s1 | 24 | –
Cl.N=C(N)Nc1nnc(-c2ccccc2F)s1 | – | Reduction (Rattus norvegicus [5]): 31%

Structure (SMILES) | Reduction (Rattus norvegicus [2]) [%] | other results
N=C(N)Nc1nnc(-c2ccc([N+](=O)[O-])cc2)s1 | – | Reduction (Rattus norvegicus [1]): Not significant
Cl.N=C(N)Nc1nnc(-c2cccc3ccccc23)s1 | 20 | –
C/N=C(/NC)Nc1nnc(-c2ccccc2C)s1.Cl | 27 | –
Cc1ccccc1-c1nnc(NC(=N)NCC2CCCO2)s1.Cl (centres undefined) | 17 | –
CCc1ccccc1-c1nnc(N=C(N)N)s1 | 12 | –
COCCC/N=C(/N)Nc1nnc(-c2ccccc2C)s1.Cl | 33 | –
CCOCC/N=C(/N)Nc1nnc(-c2ccccc2C)s1.Cl | 34 | –
Cc1cc(C)cc(-c2nnc(N=C(N)N)s2)c1.Cl | 18 | –
Cc1ccccc1-c1nnc(NC(=N)N(C)CC(C)O)s1.Cl (centres undefined) | 21 | –
C=CCNC(=N)Nc1nnc(-c2ccccc2C)s1.Cl | – | Reduction (Rattus norvegicus [5]): 28%
Cc1ccc(-c2nnc(NC3=NCCN3)s2)c(C)c1.Cl | – | Reduction (Rattus norvegicus [5]): 24%
Cl.N=C(N)Nc1nnc(-c2cccc(F)c2)s1 | – | Reduction (Rattus norvegicus [5]): 20%
Cl.N=C(N)Nc1nnc(-c2cccc(C(F)(F)F)c2)s1 | – | Reduction (Rattus norvegicus [5]): 14%
CCC[S+]([O-])c1ccccc1-c1nnc(N=C(N)N)s1.Cl (centres undefined) | 13 | –
CCC/N=C(/N)Nc1nnc(-c2ccccc2C)s1.Cl | 32 | –
Cc1ccccc1-c1nnc(NC2=NC(C)(C)CN2)s1.Cl | – | Reduction (Rattus norvegicus [5]): 15%
C[S+]([O-])c1ccccc1-c1nnc(N=C(N)N)s1.Cl (centres undefined) | 15 | –
Cl.N=C(N)Nc1nnc(-c2ccccc2[N+](=O)[O-])s1 | 17 | –
Cl.N=C(N)Nc1nnc(-c2ccccc2Cl)s1 | – | Reduction (Rattus norvegicus [5]): 30%
Cc1ccccc1-c1nnc(NC(=N)Nc2ccccc2)s1 | – | Reduction (Rattus norvegicus [1]): Not significant
COc1ccc(-c2nnc(N=C(N)N)s2)cc1OC.Cl | 21 | –
